Assay results published in article PMC5152947 (Journal of molecular structure, 2016).
Where “and” joins values, the source holds several entries; their conditions need not be identical. Identical values can stand only once. Like-named read-outs stand apart in the source and are kept apart here.

What was measured:
[1] = tested on: Caco-2 (human epithelial colorectal adenocarcinoma) cells; assay: Cytotoxicity assay; conditions: for TI (therapeutic index) = (IC50)CCD-18Co/(IC50)cancer cells, Caco-2: 72 h; for IC50: read-out: IC50 Caco-2
[2] = tested on: CCD-18Co (human colon fibroblasts); assay: Cytotoxicity assay; type: cell-based; conditions: read-out: IC50 CCD-18Co
[3] = tested on: HCT-116 (human colon carcinoma) cells; assay: Cytotoxicity assay; type: cell-based; conditions: for TI (therapeutic index) = (IC50)CCD-18Co/(IC50)cancer cells, HCT-116: 72 h; for IC50: read-out: IC50 HCT-116
[4] = tested on: supercoiled pBR322 plasmid DNA; assay: Chemical nuclease activity, agarose gel electrophoresis; type: biochemical; conditions: 50 and 100 μM, 1 h, 37 °C
How it was run: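 Supercoiled pBR322 (0.1 mg/mL) was incubated 1 h with complex in Tris buffer (50 mM Tris, 18 mM NaCl, pH 8.2), in the dark or under UV exposure, aerobic. Loading buffer quench, then 1% agarose gel in TBE (pH 8.2) at 70 V for 1 h. Gels stained with ethidium bromide ([…], 30 min), imaged under UV, and scored for nicked Form II.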

[5] = target: human serum albumin (HSA) (Homo sapiens, UniProt P02768); assay: Fluorescence quenching titration of human serum albumin; type: binding; conditions: for static quenching constant KS: combined quenching analysis
Sequence of human serum albumin (HSA) (P02768 25-609): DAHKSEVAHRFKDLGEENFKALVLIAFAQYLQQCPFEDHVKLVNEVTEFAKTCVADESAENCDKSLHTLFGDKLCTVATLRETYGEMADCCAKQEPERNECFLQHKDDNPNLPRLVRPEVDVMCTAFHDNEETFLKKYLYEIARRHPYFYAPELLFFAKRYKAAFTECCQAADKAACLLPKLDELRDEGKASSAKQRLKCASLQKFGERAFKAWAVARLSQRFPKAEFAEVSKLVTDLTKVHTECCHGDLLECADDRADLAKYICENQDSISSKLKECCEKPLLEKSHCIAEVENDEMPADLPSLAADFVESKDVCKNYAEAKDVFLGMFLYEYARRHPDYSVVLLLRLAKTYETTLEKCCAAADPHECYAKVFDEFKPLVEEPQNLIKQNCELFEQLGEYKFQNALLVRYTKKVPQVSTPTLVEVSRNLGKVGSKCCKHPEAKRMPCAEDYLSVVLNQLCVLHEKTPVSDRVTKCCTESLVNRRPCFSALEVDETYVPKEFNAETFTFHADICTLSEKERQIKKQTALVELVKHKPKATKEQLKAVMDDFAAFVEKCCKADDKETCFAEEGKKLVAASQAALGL

Molecule	TI (therapeutic index) = (IC50)CCD-18Co/(IC50)cancer cells, Caco-2 [1]	TI (therapeutic index) = (IC50)CCD-18Co/(IC50)cancer cells, HCT-116 [3]	IC50 ([1]; 24 h incubation) [µM]	IC50 ([1]; 48 h incubation) [µM]	IC50 ([1]; 72 h incubation) [µM]	cleavage of pBR322 DNA [4]	IC50 ([2]; 24 h incubation, normal cells) [µM]	IC50 ([2]; 48 h incubation, normal cells) [µM]	IC50 ([2]; 72 h incubation, normal cells) [µM]	Modified Stern-Volmer K ([5]; 298 K) [M⁻¹]	Modified Stern-Volmer f (fraction of fluorophore initially accessible) ([5]; 298 K)	Scatchard K ([5]; 298 K) [M⁻¹]	Scatchard n (number of binding sites) ([5]; 298 K)	Modified Stern-Volmer K ([5]; 303 K) [M⁻¹]	Modified Stern-Volmer f (fraction of fluorophore initially accessible) ([5]; 303 K)	Scatchard K ([5]; 303 K) [M⁻¹]	Scatchard n (number of binding sites) ([5]; 303 K)	IC50 ([3]; 24 h incubation) [µM]	IC50 ([3]; 48 h incubation) [µM]	IC50 ([3]; 72 h incubation) [µM]	further results
COc1cc([C@@H]2c3cc4c(cc3[C@@H](O[C@@H]3O[C@@H]5CO[C@@H](C)O[C@H]5[C@H](O)[C@H]3O)[C@H]3COC(=O)[C@H]23)OCO4)cc(OC)c1O [Etoposide, reference compound]	2.71	3.07																			IC50 ([1]; Homo sapiens, Caco-2, 24 h): 23 ± 0.9 µM; IC50 ([1]; Homo sapiens, Caco-2, 48 h): 18.9 ± 1.6 µM; IC50 ([1]; Homo sapiens, Caco-2, 72 h): 16.2 ± 1.7 µM; IC50 ([2]; Homo sapiens, CCD-18Co, 24 h): 51.2 ± 1.1 µM; IC50 ([2]; Homo sapiens, CCD-18Co, 48 h): 48.7 ± 3.1 µM; IC50 ([2]; Homo sapiens, CCD-18Co, 72 h): 43.9 ± 1.8 µM; IC50 ([3]; Homo sapiens, HCT-116, 24 h): 28.9 ± 2 µM; IC50 ([3]; Homo sapiens, HCT-116, 48 h): 26.9 ± 1.5 µM; IC50 ([3]; Homo sapiens, HCT-116, 72 h): 14.3 ± 1.4 µM
Ga(EtATSC)3·0.25C2H5OH [Complex 2]	5 and 5.14	1.98	23.1 ± 2.1	18.7 ± 1.7	11.6 ± 1.1	cleavage of the DNA occurred	78.6 ± 2.1	60.6 ± 2	59.5 ± 2.5	308000	1.1	29700	1.1	169000	1.3	17600	1.1	49.9 ± 2.5	43.6 ± 2.1	30.1 ± 1.1	
Ga(PhATSC)3·H2O [Complex 3]	0.97	1.33	78.7 ± 5.3	58 ± 1.5	44.1 ± 3.6	both the Form II and Form III (linear DNA) being present	80.9 ± 2.6	59.2 ± 2.6	42.9 ± 1.3	302000	0.93	26300	0.96	231000	1.1	20800	1.1	79 ± 1.1	56 ± 1.7	32.1 ± 2.4	static quenching constant KS ([5]; 298 K): 20400 M⁻¹; static quenching constant KS ([5]; 303 K): 33500 M⁻¹; Modified Stern-Volmer K ([5]; 308 K): 325000 M⁻¹; Modified Stern-Volmer f (fraction of fluorophore initially accessible) ([5]; 308 K): 1.0; Scatchard K ([5]; 308 K): 28800 M⁻¹; Scatchard n (number of binding sites) ([5]; 308 K): 1.1
